In ChEMBL document CHEMBL4673214, “Synthesis and antibacterial bioactivities of cationic deacetyl linezolid amphiphiles” (Eur J Med Chem, 2018):
Converted amounts (≈) assume the structure as drawn. The source made the active and inactive calls. The calls are words filed in the database; no cut-off is given here.

Legend:
Cell membrane [1] = test: Induction of cytoplasmic membrane depolarization in Staphylococcus aureus ATCC 29213 at 20 ug/ml measured for 12 mins by DiSC35 dye-based fluorescence assay; type: subcellular; conditions: dose 20.0 µg/ml
In short: (§1)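 Mid-log bacteria were washed and resuspended at ~10^8 CFU/mL: S. aureus in PBS, E. coli in 5 mM HEPES/5 mM glucose/100 mM KCl (1:1:1). Cells were loaded with diSC35 (10 µM stock) for 30 min (S. aureus) or 40 min (E. coli, plus EDTA). Fluorescence (ex 622/em 670 nm) was read for an 8 min baseline, then every 2 min for 12 min after compound at 20 µg/mL final. Water served as control.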

Cell membrane [2] = test: Induction of cytoplasmic membrane depolarization in Escherichia coli ATCC 25922 at 20 ug/ml measured for 12 mins by DiSC35 dye-based fluorescence assay; type: subcellular; conditions: dose 20.0 µg/ml; in short: as §1
Cell membrane [3] = test: Induction of outer membrane permeabilization in Escherichia coli ATCC 25922 at 20 ug/ml measured for 12 mins by NPN dye based fluorescence assay; conditions: dose 20.0 µg/ml
In short: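 Mid-log E. coli in HEPES/glucose/KCl at ~10^8 CFU/mL was preincubated 40 min with N-phenylnaphthylamine (10 µM stock). Fluorescence (ex 350/em 420 nm) was read for an 8 min baseline, then every 2 min for 12 min after compound at 20 µg/mL final. Water served as control.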

Cell membrane [4] = test: Induction of inner membrane permeabilization in Escherichia coli ATCC 25922 at 20 ug/ml measured for 12 mins by propidium iodide staining based fluorescence microscopic analysis; conditions: dose 20.0 µg/ml
In short: (§2)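 Mid-log bacteria were washed and resuspended at ~10^8 CFU/mL and preincubated with propidium iodide (10 µM stock) for 30 min (S. aureus) or 40 min (E. coli). Fluorescence (ex 535/em 617 nm) was read on a plate for an 8 min baseline, then every 2 min for 12 min after compound at 20 µg/mL final. Water served as control.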

Cell membrane [5] = test: Induction of inner membrane permeabilization in Staphylococcus aureus ATCC 29213 at 20 ug/ml measured for 12 mins by propidium iodide staining based fluorescence microscopic analysis; conditions: dose 20.0 µg/ml; in short: as §2
Escherichia coli [6] = test: Antibiofilm activity against Escherichia coli ATCC 25922 assessed as inhibition of biofilm formation incubated for 24 hrs by crystal violet staining assay; type: functional
In short: (§3)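 Twofold serial dilutions in MHB received 1:1000-diluted exponential-phase bacteria and were incubated 24 h at 37 °C. Wells were rinsed, stained with 0.1% crystal violet for 10 min and dissolved in ethanol, and OD540 was read. MBIC80 was the concentration inhibiting 80% of biofilm formation versus untreated wells, taken from dose-response curves.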

Staphylococcus aureus [7] = test: Antibiofilm activity against Staphylococcus aureus ATCC 29213 assessed as inhibition of biofilm formation incubated for 24 hrs by crystal violet staining assay; type: functional; in short: as §3
Escherichia coli [8] = test: Antibiofilm activity against 24 hrs preformed biofilm of Escherichia coli ATCC 25922 assessed as eradication of preformed biofilm incubated for 24 hrs by crystal violet staining assay; type: functional
Staphylococcus aureus [9] = test: Antibiofilm activity against 24 hrs preformed biofilm of Staphylococcus aureus ATCC 29213 assessed as eradication of preformed biofilm incubated for 24 hrs by crystal violet staining assay; type: functional
[10] = Hemolytic activity in sheep RBC incubated for 1 hr; type: ADME, cell-based, Ovis aries, Erythrocyte; conditions: sheep red blood cells (erythrocytes)
In short: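 Sheep RBCs were resuspended at 5% in PBS and mixed 3:1 with serial dilutions (2560 to 5 µg/mL, pre-mixing levels), then incubated 1 h at 37 °C. After centrifugation, supernatant A540 was read. Hemolysis % was calculated as (A−A0)/(Atotal−A0)×100, with untreated RBCs as 0% and 0.1% Triton X-100 as total lysis.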

Enterobacteriaceae [11] = test: Antibacterial activity against NDM1 producing carbapenem-resistant Enterobacteriaceae clinical isolate 10 assessed as reduction in bacterial growth incubated for 16 to 20 hrs by CLSI-based broth microdilution method; type: functional; conditions: time 16-20 hrs
In short: (§4)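 Clinical isolates tested by broth microdilution in cation-adjusted Mueller-Hinton broth. Cultures grown 4-6 h (~10^8 CFU/mL) were diluted to ~10^6 CFU/mL and mixed 1:1 with compound serial dilutions made from 256 down to 0.5 µg/mL (pre-mixing). Plates held at 37 °C for 16-20 h, then read for growth. Each concentration run in duplicate, whole experiment at least twice.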

Enterobacteriaceae [12] = test: Antibacterial activity against NDM1 producing carbapenem-resistant Enterobacteriaceae clinical isolate 8 assessed as reduction in bacterial growth incubated for 16 to 20 hrs by CLSI-based broth microdilution method; type: functional; conditions: time 16-20 hrs; in short: as §4
Enterobacteriaceae [13] = test: Antibacterial activity against NDM1 producing carbapenem-resistant Enterobacteriaceae clinical isolate 7 assessed as reduction in bacterial growth incubated for 16 to 20 hrs by CLSI-based broth microdilution method; type: functional; conditions: time 16-20 hrs; in short: as §4
Enterobacteriaceae [14] = test: Antibacterial activity against NDM1 producing carbapenem-resistant Enterobacteriaceae clinical isolate 6 assessed as reduction in bacterial growth incubated for 16 to 20 hrs by CLSI-based broth microdilution method; type: functional; conditions: time 16-20 hrs; in short: as §4
Enterobacteriaceae [15] = test: Antibacterial activity against NDM1 producing carbapenem-resistant Enterobacteriaceae clinical isolate 5 assessed as reduction in bacterial growth incubated for 16 to 20 hrs by CLSI-based broth microdilution method; type: functional; conditions: time 16-20 hrs; in short: as §4
Enterobacteriaceae [16] = test: Antibacterial activity against NDM1 producing carbapenem-resistant Enterobacteriaceae clinical isolate 4 assessed as reduction in bacterial growth incubated for 16 to 20 hrs by CLSI-based broth microdilution method; type: functional; conditions: time 16-20 hrs; in short: as §4
Enterobacteriaceae [17] = test: Antibacterial activity against NDM1 producing carbapenem-resistant Enterobacteriaceae clinical isolate 3 assessed as reduction in bacterial growth incubated for 16 to 20 hrs by CLSI-based broth microdilution method; type: functional; conditions: time 16-20 hrs; in short: as §4
Enterobacteriaceae [18] = test: Antibacterial activity against NDM1 producing carbapenem-resistant Enterobacteriaceae clinical isolate 2 assessed as reduction in bacterial growth incubated for 16 to 20 hrs by CLSI-based broth microdilution method; type: functional; conditions: time 16-20 hrs; in short: as §4
Enterobacteriaceae [19] = test: Antibacterial activity against NDM1 producing carbapenem-resistant Enterobacteriaceae clinical isolate 1 assessed as reduction in bacterial growth incubated for 16 to 20 hrs by CLSI-based broth microdilution method; type: functional; conditions: time 16-20 hrs; in short: as §4
Klebsiella pneumoniae [20] = test: Antibacterial activity against carbapenem-resistant Klebsiella pneumoniae clinical isolate 10 assessed as reduction in bacterial growth incubated for 16 to 20 hrs by CLSI-based broth microdilution method; type: functional; conditions: time 16-20 hrs; in short: as §4
Klebsiella pneumoniae [21] = test: Antibacterial activity against carbapenem-resistant Klebsiella pneumoniae clinical isolate 9 assessed as reduction in bacterial growth incubated for 16 to 20 hrs by CLSI-based broth microdilution method; type: functional; conditions: time 16-20 hrs; in short: as §4
Klebsiella pneumoniae [22] = test: Antibacterial activity against carbapenem-resistant Klebsiella pneumoniae clinical isolate 8 assessed as reduction in bacterial growth incubated for 16 to 20 hrs by CLSI-based broth microdilution method; type: functional; conditions: time 16-20 hrs; in short: as §4
Klebsiella pneumoniae [23] = test: Antibacterial activity against carbapenem-resistant Klebsiella pneumoniae clinical isolate 7 assessed as reduction in bacterial growth incubated for 16 to 20 hrs by CLSI-based broth microdilution method; type: functional; conditions: time 16-20 hrs; in short: as §4
Klebsiella pneumoniae [24] = test: Antibacterial activity against carbapenem-resistant Klebsiella pneumoniae clinical isolate 6 assessed as reduction in bacterial growth incubated for 16 to 20 hrs by CLSI-based broth microdilution method; type: functional; conditions: time 16-20 hrs; in short: as §4
Klebsiella pneumoniae [25] = test: Antibacterial activity against carbapenem-resistant Klebsiella pneumoniae clinical isolate 5 assessed as reduction in bacterial growth incubated for 16 to 20 hrs by CLSI-based broth microdilution method; type: functional; conditions: time 16-20 hrs; in short: as §4
Klebsiella pneumoniae [26] = test: Antibacterial activity against carbapenem-resistant Klebsiella pneumoniae clinical isolate 4 assessed as reduction in bacterial growth incubated for 16 to 20 hrs by CLSI-based broth microdilution method; type: functional; conditions: time 16-20 hrs; in short: as §4
Klebsiella pneumoniae [27] = test: Antibacterial activity against carbapenem-resistant Klebsiella pneumoniae clinical isolate 3 assessed as reduction in bacterial growth incubated for 16 to 20 hrs by CLSI-based broth microdilution method; type: functional; conditions: time 16-20 hrs; in short: as §4
Klebsiella pneumoniae [28] = test: Antibacterial activity against carbapenem-resistant Klebsiella pneumoniae clinical isolate 2 assessed as reduction in bacterial growth incubated for 16 to 20 hrs by CLSI-based broth microdilution method; type: functional; conditions: time 16-20 hrs; in short: as §4
Enterobacteriaceae [29] = test: Antibacterial activity against NDM1 producing carbapenem-resistant Enterobacteriaceae clinical isolate 9 assessed as reduction in bacterial growth incubated for 16 to 20 hrs by CLSI-based broth microdilution method; type: functional; conditions: time 16-20 hrs; in short: as §4
Salmonella enterica = test: Antibacterial activity against Salmonella enterica ATCC 8387 assessed as reduction in bacterial growth incubated for 16 to 20 hrs by CLSI-based broth microdilution method; type: functional; conditions: time 16-20 hrs
In short: (§5)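 Broth microdilution following CLSI, in cation-adjusted Mueller-Hinton broth. Inoculum from a 4-6 h culture (~10^8 CFU/mL), diluted to ~10^6 CFU/mL. Water stocks were serially diluted in MHB (256 to 0.5 µg/mL) and mixed 1:1 with the inoculum. Plates ran 16-20 h at 37 °C. MIC was read visually. Each concentration was tested in duplicate, and the experiment was repeated at least twice.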

Escherichia coli [30] = test: Antibacterial activity against Escherichia coli ATCC 25922 assessed as reduction in bacterial growth incubated 16 to 20 hrs by CLSI-based broth microdilution method; type: functional; conditions: time 16-20 hrs; in short: as §5
Klebsiella pneumoniae [31] = test: Antibacterial activity against carbapenem-resistant Klebsiella pneumoniae clinical isolate 1 assessed as reduction in bacterial growth incubated for 16 to 20 hrs by CLSI-based broth microdilution method; type: functional; conditions: time 16-20 hrs; in short: as §4
Staphylococcus aureus [32] = test: Antibacterial activity against Staphylococcus aureus ATCC 29213 assessed as reduction in bacterial growth incubated for 16 to 20 hrs by CLSI-based broth microdilution method; type: functional; conditions: time 16-20 hrs; in short: as §5
Staphylococcus aureus [33] = test: Resistance ratio of compound MIC for Staphylococcus aureus ATCC 29213 after 20 passages to compound MIC for Staphylococcus aureus ATCC 29213 after 16 to 20 hrs by CLSI-based broth microdilution method; type: functional
In short: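 Serial passaging: after each 24 h MIC assay, cells grown at 1/2 MIC were transferred and the MIC assayed again, for 20 passages. Done with S. aureus, E. coli and MRSA. MIC plotted against days of passage. Experiment repeated twice.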

Escherichia coli [34] = test: Bactericidal activity against early exponential phase of Escherichia coli ATCC 25922 at 6X MIC measured after 6 hrs by time-kill kinetic assay; type: functional, organism-based
In short: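 An overnight culture was diluted 1:10,000 in MHB and shaken at 225 rpm and 37 °C for 2 h (early exponential phase), then exposed to compound. Samples taken at intervals were centrifuged, resuspended in PBS, plated as tenfold dilutions on MHA and incubated overnight at 37 °C. CFU/mL were counted. Biological replicates were run.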

For `CC(=O)NC[C@H]1CN(c2ccc(N3CCOCC3)c(F)c2)C(=O)O1` [LINEZOLID], the Activity (Cell membrane [1]) was “inactive”, the Activity (Cell membrane [2]) was “inactive” and the Activity (Cell membrane [3]) was “inactive”. For the same compound, the Activity (Cell membrane [4]) was “inactive”, the Activity (Cell membrane [5]) was “inactive” and the MBIC80 (Escherichia coli [6]) was greater than 128 µg/mL. The MBIC90 (Escherichia coli [6]) was greater than 128 µg/mL, the MBIC80 (Staphylococcus aureus [7]) was 26.8 µg/mL and the MBIC90 (Staphylococcus aureus [7]) was 36.1 µg/mL. It also gave an MBEC (Escherichia coli [8]) greater than 128 µg/mL, an MBEC80 (Escherichia coli [8]) greater than 128 µg/mL and an MBEC90 (Escherichia coli [8]) greater than 128 µg/mL. The MBEC (Staphylococcus aureus [9]) was greater than 128 µg/mL, the MBEC80 (Staphylococcus aureus [9]) was greater than 128 µg/mL and the MBEC90 (Staphylococcus aureus [9]) was greater than 128 µg/mL. For the same compound, the HC50 at 1 h [10] was 550 µg/mL, the MIC (Enterobacteriaceae [11]) was greater than 64 µg/mL and the MIC (Enterobacteriaceae [12]) was greater than 64 µg/mL. The MIC (Enterobacteriaceae [13]) was greater than 64 µg/mL, the MIC (Enterobacteriaceae [14]) was greater than 64 µg/mL and the MIC (Enterobacteriaceae [15]) was greater than 64 µg/mL. For the same compound, the MIC (Enterobacteriaceae [16]) was greater than 64 µg/mL, the MIC (Enterobacteriaceae [17]) was greater than 64 µg/mL and the MIC (Enterobacteriaceae [18]) was greater than 64 µg/mL. It also gave an MIC (Enterobacteriaceae [19]) greater than 64 µg/mL, an MIC (Klebsiella pneumoniae [20]) greater than 64 µg/mL and an MIC (Klebsiella pneumoniae [21]) greater than 64 µg/mL. It also gave an MIC (Klebsiella pneumoniae [22]) greater than 64 µg/mL, an MIC (Klebsiella pneumoniae [23]) greater than 64 µg/mL and an MIC (Klebsiella pneumoniae [24]) greater than 64 µg/mL. For the same compound, the MIC (Klebsiella pneumoniae [25]) was greater than 64 µg/mL, the MIC (Klebsiella pneumoniae [26]) was greater than 64 µg/mL and the MIC (Klebsiella pneumoniae [27]) was greater than 64 µg/mL. For the same compound, the MIC (Klebsiella pneumoniae [28]) was greater than 64 µg/mL, the MIC (Enterobacteriaceae [29]) was greater than 64 µg/mL and the MIC (Salmonella enterica) was greater than 64 µg/mL. For the same compound, the MIC (Escherichia coli [30]) was greater than 64 µg/mL and the MIC (Klebsiella pneumoniae [31]) was greater than 64 µg/mL.

For `CCn1cc(C(=O)O)c(=O)c2cc(F)c(N3CCNCC3)cc21` [NORFLOXACIN], the MIC (Staphylococcus aureus [32]) was 1 µg/mL (≈ 3.13 µM) and the Ratio (Staphylococcus aureus [33]) was 256.

With `CO[C@@]1(NC(=O)[C@H](C(=O)O)c2ccc(O)cc2)C(=O)N2C(C(=O)O)=C(CSc3nnnn3C)CO[C@@H]21` the Activity (Escherichia coli [34]) was “inactive”.
